# Measured values as given in the RNAGym collection of RNA variant scans (doi:10.1126/science.aae0568).
# Variants at the floor of the assay were thinned out.
# B1: tRNA (parent)
# chain: GUUCCGUUGGCGUAAUGGUAACGCGUCUCCCUCCUAAGGAGAAGACUGCGGGUUCGAGUCCCGUACGGAACG
# Variants of: B1
# Test: yeast fitness relative to wild type (ratio to wild type); higher = fitter; tRNA-Arg(CCU), competitive growth, 37 C, YPD
# Procedure, shortened: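 Changes in genotype frequencies gave Darwinian fitness relative to wild type. Frequencies were read by 100-nucleotide paired-end sequencing of gene amplicons before and after pooled Saccharomyces cerevisiae strains, carrying tRNA-Arg(CCU) gene variants at the native locus, were competed in YPD at 37°C for 24 hours in six replicates. A genotype was kept only with ≥ 100 starting reads, and estimates < 0.5 were set to 0.5.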
row,Variant,yeast fitness
1,GUUCAGUUGGCGUAAUGGUAACGCGUCUCCGUCCUAAGGGGAAGACUGCGGGUUCGAGUCCCGUACGGAACG [C5A C31G A40G],0.529
2,GUUCAGUUGGCGUAAUGGUAAGGCGUCUCCGUCCUAAGGAGAAGACUGCGGGUUCGAGUCCCGUACGGAACG [C5A C22G C31G],≤ 0.5
3,GUUCAGUUGGCAUAAUGAUAACGCGUCUCCCUCCUAAGGAGAAGACUGCGGGUUCGAGUCCCGUUCGGAACG [C5A G12A G18A A65U],≤ 0.5
4,GUUCAGUUGGCGUAAUGGUAACGGGUCUCCCUCCUAAGGAGAAGACUGCGGGUUCGAGUCCCGUACGGCACG [C5A C24G A69C],≤ 0.5
5,GUUCAGUUGGCGUAAUGGUAACGGGUCUCCCUCCUAAGGAGAAGACUGCGGGUUCGAGUCCCGUACGGUACG [C5A C24G A69U],0.578
6,GUUCAGUUGGCGUAAUGGUAACGCGUCUCCCUGCUAAGGAGAAGACUGCGGGUUCGAGUCCCGUACGGAACG [C5A C33G],0.698
7,GUUCAGUUGGCGUAAUAGUAACGCGUCUCCCUCCUAAGGAGAAGAAUGCGGGUUAGAGUCCCGUACGGAACG [C5A G17A C46A C55A],≤ 0.5
8,GUUCAGUUGGCGUAAUGGUAAUGCGUCUCCCUCCCAAGGAGAAGACUGUGGGUUCGAGUCCCGUAUGGAACG [C5A C22U U35C C49U C66U],≤ 0.5
9,GUUCAGUUGGCGUAAUGGUAAUGCGUCUCCCUCCUAAGAAGAAGCCUGCGGGUUCGAGUCCCGUACGGAACG [C5A C22U G39A A45C],≤ 0.5
10,GUUCAGUUGGCGUAAUAGUAACGCGUCUCCCUCCUGAGGAGAAGACUGCGGGUUCGAGUCCCGUACAGUACG [C5A G17A A36G G67A A69U],≤ 0.5
11,GUUCAGUUGGCGUAAUGGUAACGCGUCUCCCUCCUAAGGAGAAGACUGCGGGUUCGAGUGGCGUACGGAACG [C5A C60G C61G],0.544
12,GUUCAGUUGGCGUAAUGGUAACGCGUCUCCGUCCUAAGGAGAAGACAGCGGGUUCGAGUCCCGUACGGAACG [C5A C31G U47A],0.745
13,GUUCAGUUGGCGUAAUGGUAACGCGUCUCCCUCCUAAGGAGAAGAAUGCGGGUUCCAGUCCCGUACGAAGCG [C5A C46A G56C G68A A70G],≤ 0.5
14,GUUCAGUUGGCGUAAUGGUAACGCGUCUCACUCUUAAGGAGAAGAUUGCGGGUUCGAGUCCCGUACGGAACG [C5A C30A C34U C46U],≤ 0.5
15,GUUCAGUUGGCGUAAUGGUAACGCGUCUCCCUUCUAAGGAGAAGACUGCGGGUUCGAGUCCCGUACAGAACG [C5A C33U G67A],0.593
16,GUUCAGUUGGCGUAAUGGUAACGCGUCUUCCUCCUAAGGAGAAGCCUGCGGGUUCGAGUCCCGUACGGAACG [C5A C29U A45C],0.546
17,GUUCAGUUGGCGUAAUGGUAACCCGUCUCCCUCCUAAGGAGAAGACUGCGGGUUCGAGUCCUGUACGGUACG [C5A G23C C62U A69U],≤ 0.5
18,GUUCAGUUGGCGUAAUAGUAACGCGUCUCCCUCCUGAGGAGAAGACUGCGGGUUCGAGUCCCGUACGGAACG [C5A G17A A36G],≤ 0.5
19,GUUCAGUUGGCGUAAUGGUAACGCGUCUCUCUCCUAAGGUGAAGACUGCGGGUUCGAGUCCCGUACGGAACG [C5A C30U A40U],0.621

row,Variant,yeast fitness
1,GUUCAGUUGGCGUAAUGGUAACGGGUCUGCCUCCUAAGGCGAUGACAGCGGGUUCGAGUACCGUACGGAACG [C5A C24G C29G A40C A43U U47A C60A],≤ 0.5
2,GUUCAGUUGGCGUAAUGGUAACGCAUCCCCUUCCUAAGGCGGAGACUGCGGGUUCGAGUCCCGUACGGAACG [C5A G25A U28C C31U A40C A42G],≤ 0.5
3,GUUCAGUUGGCGUAAUGGUAACGGGACUGCCACCUAAGGAGAAGACUACGGGUUCGAGUCCCGUAGUGAACG [C5A C24G U26A C29G U32A G48A C66G G67U],≤ 0.5
4,GUUCAGUUGGCAUAAUGAUAACGCGUCUCCCUCCUAAGGAGAAGACUGCGGGUUCGAGUCCCGUACGGAACG [C5A G12A G18A],≤ 0.5
5,GUUCAGUUGGCGUAAUAGUAACGCGUCUCCCUCCUAAGGAGAUGACUGCGGGUUUGAGUCCCGUACGGAACG [C5A G17A A43U C55U],≤ 0.5
6,GUUCAGUUGGCGUAAUGGUAACGGGACUGCCACCUAAGGAGAAGACUGCGGGUUCGAGUCCCGUUCGGAACG [C5A C24G U26A C29G U32A A65U],≤ 0.5
7,GUUCAGUUGGCGUAAUAGUAACGCGUCUCCCUCCUAAGGAGAAGACUGCGGGUUCGAGUCCCGUAUGGAACG [C5A G17A C66U],0.587
8,GUUCAGUUGGCGUAAUGGUAACGCGUGUCCCUCCUAAGGAGAAGACUGCGGGUUCGCGUCCCGUACGGAACG [C5A C27G A57C],≤ 0.5
9,GUUCAGUUGGCGUAAUGGUAACGCGUCUACCUCGUAAGGAGAAGACUGCGGGUUCGAGUCCCGUACGCAACG [C5A C29A C34G G68C],≤ 0.5
10,GUUCAGUUGGCGUAAUAGUACCGCGUCUCCCUGCUAAGGAGAUGACUGCGGGUUCGAGUCCCGUACGGAACG [C5A G17A A21C C33G A43U],≤ 0.5
11,GUUCAGUUGGCGUAAUGGUAACGUGUCUCCCUCCUAGGGGGUAGACUGUGGGUUCGAGUCCCGUACCGAGCG [C5A C24U A37G A40G A42U C49U G67C A70G],≤ 0.5
12,GUUCAGUUGGCGUAAUGGUAACGCGUCUCCCUCCUAAGGAGAAGACUGCGGGUUCGAGUCCUGUACGGAACG [C5A C62U],0.954
13,GUUCAGUUGGCGUAAUGCUAACGCGUCUCCCUCCUAAGGAGAAGACUCCGGGUUCGAGUCCCGUCCGGAACG [C5A G18C G48C A65C],≤ 0.5
14,GUUCAGUUGGCGUAAUGGUAACGCGUCUCUCUCCUAAGGAGAAGACUGCGGGUUCGAGUCCCGUACGUAACG [C5A C30U G68U],0.567
15,GUUCAGUUAGCGUAAUGGUAACGCAUCUCCCUCCUAAGGAGAAGACUGCGGGUUCGAGUCCCGUACGGUACG [C5A G9A G25A A69U],≤ 0.5
16,GUUCAGUUGGCGUAAUAGUAACGCAUCUCCCUCCUAAGGAGAAGACUCCGGGUUCGAGUCCCGUACGGAACG [C5A G17A G25A G48C],≤ 0.5
17,GUUCAGUUGGCGUAAUGGUAACGCGUCUCCCUCAUAAGGAGAAGAUUGCGGGUUCGGGUCCCGUACGGAACG [C5A C34A C46U A57G],≤ 0.5
18,GUUCAGUUGGCGUAAUGGUAACGCGUCUCCCUGAUAAGGCGAAGACUGCGGGUUUGAGUCCCGUCCGGAACG [C5A C33G C34A A40C C55U A65C],≤ 0.5
19,GUUCAGUUAACGUAAUGGUGACGCGUCUCCCUCCUAAGGAGAAGACUGCGGGUUCGAGUCCCGUACGGAACG [C5A G9A G10A A20G],≤ 0.5
